This is an account of results in publication PMC3431585 (Channels, 2012).

Like-named read-outs stand apart in the source and are kept apart here.

Experiment [1] deals with T1, homomeric human CNGA3 channels (Homo sapiens, UniProt Q16281).
T1 sequence (Q16281 1-694): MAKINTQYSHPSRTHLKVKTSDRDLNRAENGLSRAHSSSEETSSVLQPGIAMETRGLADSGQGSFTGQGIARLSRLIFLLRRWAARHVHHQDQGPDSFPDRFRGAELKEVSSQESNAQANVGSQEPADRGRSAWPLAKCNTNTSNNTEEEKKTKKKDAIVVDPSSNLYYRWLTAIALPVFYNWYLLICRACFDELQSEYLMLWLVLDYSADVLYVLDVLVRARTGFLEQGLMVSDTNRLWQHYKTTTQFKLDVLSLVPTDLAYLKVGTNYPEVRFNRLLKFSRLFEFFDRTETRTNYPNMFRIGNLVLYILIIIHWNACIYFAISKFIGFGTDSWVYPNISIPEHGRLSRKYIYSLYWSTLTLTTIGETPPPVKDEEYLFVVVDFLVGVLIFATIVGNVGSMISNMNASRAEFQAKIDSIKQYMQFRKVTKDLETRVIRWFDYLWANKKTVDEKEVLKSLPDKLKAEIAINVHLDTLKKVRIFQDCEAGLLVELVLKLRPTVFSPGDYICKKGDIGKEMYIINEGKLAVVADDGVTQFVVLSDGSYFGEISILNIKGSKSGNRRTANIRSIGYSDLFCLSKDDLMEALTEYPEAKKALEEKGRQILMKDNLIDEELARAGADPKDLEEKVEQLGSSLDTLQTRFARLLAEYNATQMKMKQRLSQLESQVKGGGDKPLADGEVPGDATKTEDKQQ
It is filed as biochemical. To be noted: for IMAX cAMP (Hill fit): normalized to maximum cGMP current; for EC50: read-out: K1/2 cGMP (Hill fit); for gating effect (increase in cGMP apparent affinity) compared with MMP9: within 40 min of exposure, MMP2 10 nM, trypsin 10 nM, collagenase 100 nM.

The target in experiment [2] is heteromeric CNGA1 + CNGB1 channels (UniProt Q00194+Q14028). Type of experiment: biochemical, bovine CNGA1, human CNGB1. To be noted: for EC50: read-out: K1/2 cGMP (Hill fit).
The target of experiment [3] is T2, heteromeric CNGA3 + CNGB3 channels (Homo sapiens, UniProt Q16281+Q9NQW8).
T2 sequence (Q16281 1-694): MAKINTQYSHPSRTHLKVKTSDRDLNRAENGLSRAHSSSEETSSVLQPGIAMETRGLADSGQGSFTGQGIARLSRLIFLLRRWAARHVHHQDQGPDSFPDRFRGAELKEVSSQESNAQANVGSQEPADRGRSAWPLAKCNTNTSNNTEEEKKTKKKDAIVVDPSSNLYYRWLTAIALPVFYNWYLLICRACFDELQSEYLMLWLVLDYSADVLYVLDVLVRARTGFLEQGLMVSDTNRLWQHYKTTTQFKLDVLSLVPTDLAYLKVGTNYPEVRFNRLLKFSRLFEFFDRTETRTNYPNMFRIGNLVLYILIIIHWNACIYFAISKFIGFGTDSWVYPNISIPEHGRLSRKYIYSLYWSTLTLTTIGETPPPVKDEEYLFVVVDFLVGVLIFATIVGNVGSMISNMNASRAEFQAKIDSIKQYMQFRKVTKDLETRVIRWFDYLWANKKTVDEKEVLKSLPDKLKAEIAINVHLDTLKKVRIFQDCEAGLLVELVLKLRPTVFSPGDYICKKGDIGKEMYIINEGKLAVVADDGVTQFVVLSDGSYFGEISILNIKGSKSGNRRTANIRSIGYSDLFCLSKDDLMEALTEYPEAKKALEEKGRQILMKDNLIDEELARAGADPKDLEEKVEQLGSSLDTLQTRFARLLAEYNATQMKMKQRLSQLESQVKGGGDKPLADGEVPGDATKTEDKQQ
T2 sequence (Q9NQW8 1-809): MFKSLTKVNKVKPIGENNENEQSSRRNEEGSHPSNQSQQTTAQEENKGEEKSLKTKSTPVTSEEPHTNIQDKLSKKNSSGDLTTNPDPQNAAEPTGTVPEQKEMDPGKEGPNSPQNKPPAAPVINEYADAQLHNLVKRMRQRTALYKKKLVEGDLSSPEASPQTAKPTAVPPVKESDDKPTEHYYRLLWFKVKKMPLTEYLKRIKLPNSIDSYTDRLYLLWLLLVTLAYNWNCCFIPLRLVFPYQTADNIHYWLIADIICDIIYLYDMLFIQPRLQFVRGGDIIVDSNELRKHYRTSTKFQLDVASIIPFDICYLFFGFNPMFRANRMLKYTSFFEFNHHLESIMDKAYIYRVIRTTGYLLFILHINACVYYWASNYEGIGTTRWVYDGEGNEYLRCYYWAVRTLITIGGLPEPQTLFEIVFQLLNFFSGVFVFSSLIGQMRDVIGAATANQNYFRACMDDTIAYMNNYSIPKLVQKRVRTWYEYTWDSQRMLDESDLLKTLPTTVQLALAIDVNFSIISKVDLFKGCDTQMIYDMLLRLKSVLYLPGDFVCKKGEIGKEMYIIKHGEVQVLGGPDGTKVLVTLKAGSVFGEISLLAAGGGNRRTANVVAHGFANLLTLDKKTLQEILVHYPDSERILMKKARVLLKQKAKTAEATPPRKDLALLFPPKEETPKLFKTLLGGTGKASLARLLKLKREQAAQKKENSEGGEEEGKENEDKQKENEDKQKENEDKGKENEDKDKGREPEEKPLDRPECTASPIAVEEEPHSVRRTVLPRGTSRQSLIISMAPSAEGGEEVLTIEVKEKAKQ
Type of experiment: biochemical.

Experiment [4] deals with native rod photoreceptor CNG channels. The experiment can be described thus: Inside-out patches excised from Xenopus rod outer segments. Type of experiment: biochemical, Xenopus laevis. Put shortly: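 Retinas dissected from Xenopus laevis into frog Ringer's (pH 7.6), and rod outer segments freed by gentle agitation. Inside-out patches (pipettes 3–6 MΩ) at 20–23°C, with 130 mM NaCl, 0.2 mM EDTA, 3 mM HEPES (pH 7.2) solutions.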

In the next experiment the target is T3, homomeric CNGA1 channels (Bos taurus, UniProt Q00194).
T3 sequence (Q00194 1-690): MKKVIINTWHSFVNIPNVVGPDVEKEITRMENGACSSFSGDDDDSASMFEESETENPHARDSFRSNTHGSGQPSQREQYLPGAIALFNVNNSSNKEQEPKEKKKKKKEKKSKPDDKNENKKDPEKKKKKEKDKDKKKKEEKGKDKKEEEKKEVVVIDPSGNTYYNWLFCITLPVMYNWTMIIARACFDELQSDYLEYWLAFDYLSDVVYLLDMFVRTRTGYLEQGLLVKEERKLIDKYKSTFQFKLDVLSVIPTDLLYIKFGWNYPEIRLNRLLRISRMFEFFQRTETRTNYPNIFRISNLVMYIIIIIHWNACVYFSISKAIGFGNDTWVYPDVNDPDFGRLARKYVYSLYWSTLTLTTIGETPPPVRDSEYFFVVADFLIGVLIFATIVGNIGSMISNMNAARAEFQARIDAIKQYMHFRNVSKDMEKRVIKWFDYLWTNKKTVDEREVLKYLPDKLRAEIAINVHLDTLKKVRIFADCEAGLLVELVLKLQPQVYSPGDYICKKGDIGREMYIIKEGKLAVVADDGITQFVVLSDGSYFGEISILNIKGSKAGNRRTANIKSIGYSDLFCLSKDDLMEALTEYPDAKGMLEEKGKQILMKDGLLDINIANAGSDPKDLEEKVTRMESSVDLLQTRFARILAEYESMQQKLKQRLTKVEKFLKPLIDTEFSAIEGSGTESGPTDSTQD
The experiment can be described thus: Inside-out patch-clamp of oocyte patches expressing rod homomeric CNGA1 channels. Type of experiment: biochemical, bovine.

The mark [5] stands for this setting: representative control patch, t0 (Fig 1F).
Setting [6] is: representative control patch, t80 (Fig 1F).
Where [7] appears, read: representative control patch, t0 (Fig 9C).
Where [8] appears, read: representative control patch, t40 (Fig 9C).
The mark [9] stands for this setting: representative control patch, t40 (Fig 4B).
Setting [10] is: representative control patch, t60 (Fig 1B).

heteromeric CNGA1 + CNGB1 channels, sequence (Q14028 whole entry, one chain of several): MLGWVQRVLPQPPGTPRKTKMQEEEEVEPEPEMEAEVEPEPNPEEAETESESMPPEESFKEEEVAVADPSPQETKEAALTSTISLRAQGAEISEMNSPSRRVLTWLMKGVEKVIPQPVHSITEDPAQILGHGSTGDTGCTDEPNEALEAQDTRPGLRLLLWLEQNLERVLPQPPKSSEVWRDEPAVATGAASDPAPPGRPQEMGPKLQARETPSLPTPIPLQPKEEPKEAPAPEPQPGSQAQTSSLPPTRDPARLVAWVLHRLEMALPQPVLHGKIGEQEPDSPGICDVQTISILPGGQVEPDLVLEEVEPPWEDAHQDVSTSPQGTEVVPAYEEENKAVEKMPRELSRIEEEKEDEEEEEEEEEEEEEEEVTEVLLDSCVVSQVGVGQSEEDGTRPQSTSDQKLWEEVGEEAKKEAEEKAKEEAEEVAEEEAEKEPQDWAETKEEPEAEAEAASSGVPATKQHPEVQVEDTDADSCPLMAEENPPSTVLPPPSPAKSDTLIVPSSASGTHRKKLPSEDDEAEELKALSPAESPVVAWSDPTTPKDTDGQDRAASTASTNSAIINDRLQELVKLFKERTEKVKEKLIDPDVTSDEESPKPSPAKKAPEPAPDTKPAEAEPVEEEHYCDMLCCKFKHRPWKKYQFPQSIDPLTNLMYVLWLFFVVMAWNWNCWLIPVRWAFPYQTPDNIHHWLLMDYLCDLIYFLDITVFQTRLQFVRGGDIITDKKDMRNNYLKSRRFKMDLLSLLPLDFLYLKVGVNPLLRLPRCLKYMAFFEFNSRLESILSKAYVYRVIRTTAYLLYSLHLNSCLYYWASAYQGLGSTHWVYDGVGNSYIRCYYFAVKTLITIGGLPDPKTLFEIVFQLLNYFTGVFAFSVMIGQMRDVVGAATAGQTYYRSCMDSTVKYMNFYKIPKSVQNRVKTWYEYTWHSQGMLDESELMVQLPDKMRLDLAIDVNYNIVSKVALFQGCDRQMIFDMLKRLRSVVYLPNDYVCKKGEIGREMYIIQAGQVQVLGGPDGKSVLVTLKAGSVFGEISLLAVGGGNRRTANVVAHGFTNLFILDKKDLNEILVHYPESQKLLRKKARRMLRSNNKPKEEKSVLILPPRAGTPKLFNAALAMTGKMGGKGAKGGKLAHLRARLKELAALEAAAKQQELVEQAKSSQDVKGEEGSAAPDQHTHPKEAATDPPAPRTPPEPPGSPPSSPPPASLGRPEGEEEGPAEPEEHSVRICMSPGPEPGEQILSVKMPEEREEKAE

As to `Nc1ncnc2c1ncn2[C@@H]1O[C@@H]2COP(=O)(O)O[C@H]2[C@H]1O` [cAMP, cyclic adenosine monophosphate], in experiment [1] (control patches, 60 min, n = 6), the “efficacy of cAMP, IcAMP/IMAX” value was 0.15 ± 0.05. Besides, in experiment [1] (setting [5]), the “nH cAMP (Hill fit)” value is listed as 1.1 and the “IMAX cAMP (Hill fit)” value worked out at 0.29. Further, in experiment [1] (setting [6]), the “nH cAMP (Hill fit)” value came out at 1.0 and the “IMAX cAMP (Hill fit)” value is on record as 0.14.

On to `Nc1nc2c(ncn2[C@@H]2O[C@@H]3COP(=O)(O)O[C@H]3[C@H]2O)c(=O)[nH]1` [cGMP, cyclic guanosine monophosphate], for which the “equilibrium constant for the allosteric transition (L)” value is reported as 20 in experiment [2] (A1+B1 control, cGMP, 40 min post excision (Fig 10B)); 180 in experiment [1] (A3 control, cGMP, 80 min post excision, allosteric model fit (Fig 10A)); 40 on homomeric CNGA1 channels (A1 control, cGMP, 40 min post excision (Fig 10B)). Also, the EC50 in experiment [2] (setting [7]) turned out to be 59.4 µM; in experiment [2] (setting [8]), 55.6 µM; in experiment [3] (read-out: K1/2,GMP, time-matched control, 80 min, n = 4-6), 16.4 µM; in experiment [3] (read-out: K1/2 cGMP (Hill fit), representative control patch, t0 (Fig 8A)), 15.7 µM; in experiment [3] (read-out: K1/2 cGMP (Hill fit), representative control patch, t80 (Fig 8A)), 16.5 µM; in experiment [1] (setting [9]), 8 µM. For the same molecule, the EC50 amounted to 10.3 µM in experiment [1] (setting [10]); 19.3 µM in experiment [4] (read-out: K1/2 cGMP (Hill fit), representative control patch, t0 (Fig 11A)); 28.1 µM in experiment [4] (read-out: K1/2 cGMP (Hill fit), representative control patch, t25 (Fig 11A)); 23.5 ± 2.1 µM in experiment [4] (read-out: initial K1/2 cGMP, native CNG channels, initial value). The “nH cGMP (Hill fit)” value in experiment [2] (setting [7]) was 2.3; in experiment [2] (setting [8]) it was 2.4; in experiment [3] (representative control patch, t0 (Fig 8A)) it was 2.1; in experiment [3] (representative control patch, t80 (Fig 8A)), 1.9; in experiment [1] (representative control patch, t0 (Fig 1B)) it was 2.9; in experiment [1] (setting [9]), 2.3. For the same molecule, the “nH cGMP (Hill fit)” value in experiment [1] (setting [10]) was 2.1; in experiment [4] (representative control patch, t0 (Fig 11A)) it was 2.6; in experiment [4] (representative control patch, t25 (Fig 11A)), 2.6; on homomeric CNGA1 channels (representative control patch, t0 (Fig 9A)) it was 2.2; on homomeric CNGA1 channels (representative control patch, t40 (Fig 9A)) it was 2.2. The “IMAX cGMP (Hill fit)” value in experiment [2] (representative control patch, t0 (Fig 9C), normalized to maximum t0 cGMP current) was 1.0; in experiment [3] (representative control patch, t0 (Fig 8A), normalized to maximum t0 cGMP current), 1.0; in experiment [1] (representative control patch, t0 (Fig 1B), normalized to maximum t0 cGMP current), 1.0; at homomeric CNGA1 channels (representative control patch, t0 (Fig 9A), normalized to maximum t0 cGMP current) it was 1.0. Besides, the “2 μM cGMP current, I2μM/IMAX” value in experiment [3] (control, 80 min, n = 4-6) came out at 0.03 ± 0.006. Besides, the “Hill slope nH, cGMP” value in experiment [1] (control patches, 60 min, n = 6) is 2.2 ± 0.2.

As for `CCCCNc1ccc(C(=O)OCCN(C)C)cc1` [tetracaine], in experiment [3] (data not shown), the “effect on the increased persistent current after MMP9” value is on record as “inhibited”.

Regarding collagenase, in experiment [1], the “gating effect (increase in cGMP apparent affinity) compared with MMP9” value was “failed to produce similar gating effects”.

B1: trypsin: extracellular serine protease, Trypsin-EDTA (Gibco, 25200) (protein, UniProt P00761 9-231, looked up)
Trypsin: IVGGYTCAANSIPYQVSLNSGSHFCGGSLINSQWVVSAAHCYKSRIQVRLGEHNIDVLEGNEQFINAAKIITHPNFNGNTLDNDIMLIKLSSPATLNSRVATVSLPRSCAAAGTECLISGWGNTKSSGSSYPSLLQCLKAPVLSDSSCKSSYPGQITGNMICVGFLEGGKDSCQGDSGGPVVCNGQLQGIVSWGYGCAQKNKPGVYTKVCNYVNWIQQTIAAN
modifications: EDTA
In the case of B1, in experiment [1], the “gating effect (increase in cGMP apparent affinity) compared with MMP9” value was “failed to produce similar gating effects”.

B2: MMP2: active human recombinant MMP2 (Calbiochem, PF023), closely related gelatinase/metalloproteinase (protein, UniProt P08253 110-660, looked up)
72 kDa type IV collagenase: YNFFPRKPKWDKNQITYRIIGYTPDLDPETVDDAFARAFQVWSDVTPLRFSRIHDGEADIMINFGRWEHGDGYPFDGKDGLLAHAFAPGTGVGGDSHFDDDELWTLGEGQVVRVKYGNADGEYCKFPFLFNGKEYNSCTDTGRSDGFLWCSTTYNFEKDGKYGFCPHEALFTMGGNAEGQPCKFPFRFQGTSYDSCTTEGRTDGYRWCGTTEDYDRDKKYGFCPETAMSTVGGNSEGAPCVFPFTFLGNKYESCTSAGRSDGKMWCATTANYDDDRKWGFCPDQGYSLFLVAAHEFGHAMGLEHSQDPGALMAPIYTYTKNFRLSQDDIKGIQELYGASPDIDLGTGPTPTLGPVTPEICKQDIVFDGIAQIRGEIFFFKDRFIWRTVTPRDKPMGPLLVATFWPELPEKIDAVYEAPQEEKAVFFAGNEYWIYSASTLERGYPKPLTSLGLPPDVQRVDAAFNWSKNKKTYIFAGDKFWRYNEVKKKMDPGFPKLIADAWNAIPDNLDAVVDLQGGGHSYFFKGAYYLKLENQSLKSVKFGSIKSDWLGC
With B2, in experiment [1], the “gating effect (increase in cGMP apparent affinity) compared with MMP9” value is “indistinguishable from the effect produced by MMP9”.
